Assay results as given in ChEMBL document CHEMBL3286116, “Synthesis, biological evaluation and structure-activity correlation study of a series of imidazol-based compounds as Candida albicans inhibitors” (Eur J Med Chem, 2014).
Converted amounts (≈) assume the structure as drawn.

Key:
[1] = tested on: Cryptococcus neoformans; test: Antifungal activity against Cryptococcus neoformans DSM 11959 after 72 hrs by CLSI broth microdilution method; assay type: functional; conditions: DSM 11959, 72 h
Summary of the method: (§1)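 Cryptococcus neoformans tested by CLSI broth microdilution in RPMI 1640, with serial two-fold dilutions from DMSO stocks at 100× the top concentration, final 0.125–64. Inoculum was 1.0–1.5 × 10^3 cells mL−1 at 35 °C, with growth read at 72 h. MIC is the lowest concentration with ≥50% growth inhibition versus control. Median of five replicates, plus geometric mean.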

[2] = tested on: Candida albicans; test: Antifungal activity against Candida albicans ATCC 10231 after 48 hrs by CLSI broth microdilution method; assay type: functional; conditions: ATCC 10231, 48 h
Summary of the method: (§2)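 Yeast CLSI broth microdilution (M27-A3). Compounds dissolved in DMSO at 100× the top test concentration, then diluted as serial two-fold dilutions in RPMI 1640 to final 0.125–64. Inoculum was 1.0–1.5 × 10^3 cells mL−1, incubated at 35 °C and read for growth at 48 h. MIC is the lowest concentration giving ≥50% growth inhibition versus growth control. Reported as the median of five replicates and as the geometric mean.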

[3] = tested on: Candida tropicalis; test: Antifungal activity against Candida tropicalis DSM 11953 after 48 hrs by CLSI broth microdilution method; assay type: functional; conditions: DSM 11953, 48 h; summary of the method: as §2
[4] = tested on: Candida albicans; test: Antifungal activity against Candida albicans ATCC 20891 after 48 hrs by CLSI broth microdilution method; assay type: functional; conditions: ATCC 20891, 48 h; summary of the method: as §2
[5] = tested on: Cryptococcus neoformans; test: Antifungal activity against Cryptococcus neoformans PMC 2115 after 72 hrs by CLSI broth microdilution method; assay type: functional; conditions: PMC 2115, 72 h; summary of the method: as §1
[6] = tested on: Trichophyton mentagrophytes; test: Antifungal activity against Trichophyton mentagrophytes PMC 6509 after 72 hrs by CLSI broth microdilution method; assay type: functional; conditions: PMC 6509, 72 h
Summary of the method: (§3)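 Dermatophytes tested by CLSI broth microdilution for filamentous fungi (M38-A2). Serial two-fold dilutions of DMSO-dissolved compound in RPMI 1640, final 0.125–64. Inoculum was 0.4–5 × 10^4 CFU mL−1, incubated at 35 °C and read at 72 h. MIC80 is the lowest concentration giving ≥80% growth inhibition versus growth control. Median of five replicates, plus geometric mean.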

[7] = tested on: Candida albicans; test: Antifungal activity against Candida albicans ATCC 76615 after 48 hrs by CLSI broth microdilution method; assay type: functional; conditions: ATCC 76615, 48 h; summary of the method: as §2
[8] = tested on: Candida albicans; test: Antifungal activity against Candida albicans PMC 1041R after 48 hrs by CLSI broth microdilution method; assay type: functional; summary of the method: as §2
[9] = tested on: Trichophyton mentagrophytes; test: Antifungal activity against Trichophyton mentagrophytes PMC 6552 after 72 hrs by CLSI broth microdilution method; assay type: functional; conditions: PMC 6552, 72 h; summary of the method: as §3
[10] = tested on: Candida tropicalis; test: Antifungal activity against Candida tropicalis PMC 0910 after 48 hrs by CLSI broth microdilution method; assay type: functional; conditions: PMC 0910, 48 h; summary of the method: as §2
[11] = tested on: Cryptococcus neoformans; test: Antifungal activity against Cryptococcus neoformans PMC 2102 after 72 hrs by CLSI broth microdilution method; assay type: functional; conditions: PMC 2102, 72 h; summary of the method: as §1
[12] = tested on: Candida albicans; test: Antifungal activity against Candida albicans ATCC 3153 after 48 hrs by CLSI broth microdilution method; assay type: functional; conditions: ATCC 3153, 48 h; summary of the method: as §2
[13] = tested on: Nakaseomyces glabratus; test: Antifungal activity against Candida glabrata PMC 0852R after 48 hrs by CLSI broth microdilution method; assay type: functional; summary of the method: as §2
[14] = tested on: Candida albicans; test: Antifungal activity against Candida albicans PMC 1042R after 48 hrs by CLSI broth microdilution method; assay type: functional; summary of the method: as §2
[15] = tested on: Nakaseomyces glabratus; test: Antifungal activity against Candida glabrata PMC 0850R after 48 hrs by CLSI broth microdilution method; assay type: functional; summary of the method: as §2
[16] = tested on: Candida parapsilosis; test: Antifungal activity against Candida parapsilosis ATCC 22019 after 48 hrs by CLSI broth microdilution method; assay type: functional; conditions: Lodderomyces parapsilosis, ATCC 22019, 48 h; summary of the method: as §2
[17] = tested on: Candida albicans; test: Antifungal activity against Candida albicans PMC 1011 after 48 hrs by CLSI broth microdilution method; assay type: functional; conditions: PMC 1011, 48 h; summary of the method: as §2
[18] = Cytotoxicity against human A549 cells after 48 hrs by MTT assay; assay type: cell-based
Summary of the method: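 A549 cells (ATCC CCL-185) seeded at 2 × 10^4/well in phenol-red-free RPMI 1640 with 10% FBS, L-glutamine, penicillin and streptomycin, at 37 °C and 5% CO2. Exposed 48 h to DMSO-dissolved compounds (final 16–256; at least five concentrations, triplicate). MTT added for 3–4 h, crystals solubilized, OD read at 570 nm. CC50 taken versus the DMSO control. Mean ± SD of two independent experiments.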

[19] = tested on: Trichophyton mentagrophytes; test: Antifungal activity against Trichophyton mentagrophytes PMC 6515 after 72 hrs by CLSI broth microdilution method; assay type: functional; conditions: PMC 6515, 72 h; summary of the method: as §3
[20] = tested on: Trichophyton mentagrophytes; test: Antifungal activity against Trichophyton mentagrophytes DSM 4870 after 72 hrs by CLSI broth microdilution method; assay type: functional; conditions: DSM 4870, 72 h; summary of the method: as §3
[21] = tested on: Nakaseomyces glabratus; test: Antifungal activity against Candida glabrata PMC 0805 after 48 hrs by CLSI broth microdilution method; assay type: functional; conditions: PMC 0805, 48 h; summary of the method: as §2
[22] = tested on: Candida parapsilosis; test: Antifungal activity against Candida parapsilosis DSM 11224 after 48 hrs by CLSI broth microdilution method; assay type: functional; conditions: Lodderomyces parapsilosis, DSM 11224, 48 h; summary of the method: as §2
[23] = tested on: Nakaseomyces glabratus; test: Antifungal activity against Candida glabrata PMC 0807 after 48 hrs by CLSI broth microdilution method; assay type: functional; conditions: PMC 0807, 48 h; summary of the method: as §2
[24] = tested on: Nannizzia gypsea; test: Antifungal activity against Microsporum gypseum PMC 7331 after 72 hrs by CLSI broth microdilution method; assay type: functional; conditions: PMC 7331, 72 h; summary of the method: as §3
[25] = tested on: Candida albicans; test: Antifungal activity against Candida albicans ATCC 10261 after 48 hrs by CLSI broth microdilution method; assay type: functional; conditions: ATCC 10261, 48 h; summary of the method: as §2
[26] = tested on: Nakaseomyces glabratus; test: Antifungal activity against Candida glabrata PMC 0851R after 48 hrs by CLSI broth microdilution method; assay type: functional; summary of the method: as §2
[27] = tested on: Candida albicans; test: Antifungal activity against Candida albicans ATCC 90028 after 48 hrs by CLSI broth microdilution method; assay type: functional; conditions: ATCC 90028, 48 h; summary of the method: as §2
[28] = tested on: Nannizzia gypsea; test: Antifungal activity against Microsporum gypseum PMC 7303 after 72 hrs by CLSI broth microdilution method; assay type: functional; conditions: PMC 7303, 72 h; summary of the method: as §3
[29] = tested on: Candida albicans; test: Antifungal activity against Candida albicans ATCC 24433 after 48 hrs by CLSI broth microdilution method; assay type: functional; conditions: ATCC 24433, 48 h; summary of the method: as §2
[30] = tested on: Trichophyton mentagrophytes; test: Antifungal activity against Trichophyton mentagrophytes PMC 6503 after 72 hrs by CLSI broth microdilution method; assay type: functional; conditions: PMC 6503, 72 h; summary of the method: as §3
[31] = tested on: Cryptococcus neoformans; test: Antifungal activity against Cryptococcus neoformans PMC 2123 after 72 hrs by CLSI broth microdilution method; assay type: functional; conditions: PMC 2123, 72 h; summary of the method: as §1
[32] = tested on: Nannizzia gypsea; test: Antifungal activity against Microsporum gypseum DSM 3824 after 72 hrs by CLSI broth microdilution method; assay type: functional; conditions: DSM 3824, 72 h; summary of the method: as §3
[33] = tested on: Pichia kudriavzevii; test: Antifungal activity against Candida krusei DSM 6128 after 48 hrs by CLSI broth microdilution method; assay type: functional; conditions: DSM 6128, 48 h; summary of the method: as §2
[34] = tested on: Trichophyton mentagrophytes; test: Antifungal activity against Trichophyton mentagrophytes PMC 6531 after 72 hrs by CLSI broth microdilution method; assay type: functional; conditions: PMC 6531, 72 h; summary of the method: as §3
[35] = tested on: Cryptococcus neoformans; test: Antifungal activity against Cryptococcus neoformans PMC 2107 after 72 hrs by CLSI broth microdilution method; assay type: functional; conditions: PMC 2107, 72 h; summary of the method: as §1
[36] = tested on: Cryptococcus neoformans; test: Antifungal activity against Cryptococcus neoformans PMC 2103 after 72 hrs by CLSI broth microdilution method; assay type: functional; conditions: PMC 2103, 72 h; summary of the method: as §1
[37] = tested on: Candida albicans; test: Antifungal activity against Candida albicans PMC 1040R after 48 hrs by CLSI broth microdilution method; assay type: functional; summary of the method: as §2
[38] = tested on: Pichia kudriavzevii; test: Antifungal activity against Candida krusei PMC 0613 after 48 hrs by CLSI broth microdilution method; assay type: functional; conditions: PMC 0613, 48 h; summary of the method: as §2
[39] = tested on: Cryptococcus neoformans; test: Antifungal activity against Cryptococcus neoformans PMC 2136 after 72 hrs by CLSI broth microdilution method; assay type: functional; conditions: PMC 2136, 72 h; summary of the method: as §1
[40] = tested on: Cryptococcus neoformans; test: Antifungal activity against Cryptococcus neoformans PMC 2111 after 72 hrs by CLSI broth microdilution method; assay type: functional; conditions: PMC 2111, 72 h; summary of the method: as §1
[41] = tested on: Nakaseomyces glabratus; test: Antifungal activity against Candida glabrata PMC 0853R after 48 hrs by CLSI broth microdilution method; assay type: functional; summary of the method: as §2

- MIC50 [1]: 0.25 µg/mL (≈ 0.481 µM)
- MIC50 [2]: 4 µg/mL (≈ 7.69 µM)
- MIC50 [3]: 0.5 µg/mL (≈ 0.962 µM)
- MIC50 [4]: 0.125 µg/mL (≈ 0.24 µM)
- MIC50 [5]: 0.25 µg/mL (≈ 0.481 µM)
- MIC80 [6]: 8 µg/mL (≈ 15.4 µM)
- MIC50 [7]: 8 µg/mL (≈ 15.4 µM)
- MIC50 [8]: 1 µg/mL (≈ 1.92 µM)
- MIC80 [9]: 8 µg/mL (≈ 15.4 µM)
- MIC50 [10]: 2 µg/mL (≈ 3.85 µM)
- MIC50 [11]: 0.25 µg/mL (≈ 0.481 µM)
- MIC50 [12]: 8 µg/mL (≈ 15.4 µM)
- MIC50 [13]: 4 µg/mL (≈ 7.69 µM)
- MIC50 [14]: 2 µg/mL (≈ 3.85 µM)
- MIC50 [15]: 1 µg/mL (≈ 1.92 µM)
- MIC50 [16]: 0.25 µg/mL (≈ 0.481 µM)
- MIC50 [17]: 0.25 µg/mL (≈ 0.481 µM)
- MIC80 [19]: 8 µg/mL (≈ 15.4 µM)
- MIC80 [20]: 8 µg/mL (≈ 15.4 µM)
- MIC50 [21]: 0.125 µg/mL (≈ 0.24 µM)
- MIC50 [22]: 0.125 µg/mL (≈ 0.24 µM)
- MIC50 [23]: 1 µg/mL (≈ 1.92 µM)
- MIC80 [24]: 8 µg/mL (≈ 15.4 µM)
- MIC50 [25]: 1 µg/mL (≈ 1.92 µM)
- MIC50 [26]: 64 µg/mL (≈ 123 µM)
- MIC50 [27]: 0.25 µg/mL (≈ 0.481 µM)
- MIC80 [28]: 4 µg/mL (≈ 7.69 µM)
- MIC50 [29]: 4 µg/mL (≈ 7.69 µM)
- MIC80 [30]: 8 µg/mL (≈ 15.4 µM)
- MIC50 [31]: 0.5 µg/mL (≈ 0.962 µM)
- MIC80 [32]: 4 µg/mL (≈ 7.69 µM)
- MIC50 [33]: 1 µg/mL (≈ 1.92 µM)
- MIC80 [34]: 8 µg/mL (≈ 15.4 µM)
- MIC50 [35]: 0.25 µg/mL (≈ 0.481 µM)
- MIC50 [36]: 0.25 µg/mL (≈ 0.481 µM)
- MIC50 [37]: 64 µg/mL (≈ 123 µM)
- MIC50 [38]: 0.125 µg/mL (≈ 0.24 µM)
- MIC50 [39]: 0.125 µg/mL (≈ 0.24 µM)
- MIC50 [40]: 0.5 µg/mL (≈ 0.962 µM)
- MIC50 [41]: 4 µg/mL (≈ 7.69 µM)
Compound: O=C(Nc1ccc(N2CCN(c3ccc(Cl)cc3)CC2)cc1)OC(Cn1ccnc1)c1ccc(F)cc1 (stereo unspecified)
- CC50 at 48 h [18]: 172 µg/mL (≈ 330 µM)
